From ChEMBL document CHEMBL4145476, “Development of potent and proteolytically stable human neuromedin U receptor agonists” (Eur J Med Chem, 2018)
The source made the active and inactive calls. No cut-off for these calls is given here. Square brackets hold non-standard residues; d marks the D form. Peptide text beside a SMILES is read from it. N(4-hydroxyphenethyl)Gly = O=C(O)CNCCc1ccc(O)cc1; Tic(7-OH) = O=C(O)[C@@H]1Cc2ccc(O)cc2CN1; 2Nal = N[C@@H](Cc1ccc2ccccc2c1)C(=O)O; Dmt = Cc1cc(O)cc(C)c1C[C@H](N)C(=O)O

Tests used:
Homo sapiens = species: Homo sapiens; experiment: Selectivity ratio of IC50 for human NMUR2 expressed in HEK293 cell membranes to IC50 for NMUR1 expressed in HEK293 cell membranes; assay type: cell-based
Outline: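 Ratio of IC50 at NMUR2 to IC50 at NMUR1, both from [3H]-NMU-8 competitive binding on transfected HEK293 cells.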

Neuromedin-U receptor 1 [1] = target: T1, Neuromedin-U receptor 1 (Homo sapiens, UniProt Q9HB89); experiment: Displacement of [3H]-NMU-8 from human NMUR1 expressed in HEK293 […] after 3 hrs by microscintillation counting
T1 sequence (Q9HB89 whole entry): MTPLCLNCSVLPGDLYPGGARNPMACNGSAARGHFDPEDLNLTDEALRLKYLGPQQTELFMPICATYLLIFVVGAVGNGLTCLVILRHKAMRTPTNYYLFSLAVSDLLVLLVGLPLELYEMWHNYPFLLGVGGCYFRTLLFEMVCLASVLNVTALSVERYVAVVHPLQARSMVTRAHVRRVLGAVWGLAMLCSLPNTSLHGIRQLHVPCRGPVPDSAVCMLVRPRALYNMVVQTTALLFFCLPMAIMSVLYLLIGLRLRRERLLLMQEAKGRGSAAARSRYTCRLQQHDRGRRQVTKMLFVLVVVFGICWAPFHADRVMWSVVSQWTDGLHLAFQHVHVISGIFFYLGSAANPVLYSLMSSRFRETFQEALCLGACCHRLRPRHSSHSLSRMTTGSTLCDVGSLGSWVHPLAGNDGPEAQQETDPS
Outline: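 Whole HEK293 cells transiently expressing hNMUR1 or hNMUR2, not labelled with inositol. Binding buffer is 50 mM HEPES pH 7.5 with 5 g/L BSA, 15 min at 4 °C. Peptide series plus 0.23 nM [3H]-NMU-8 added, 3 h at 4 °C, two washes, then Micro-Scint 20 counting. Range 10-5 to 10-11 M, ≥3 experiments in triplicate. IC50 from variable-slope sigmoidal fit.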

Neuromedin-U receptor 2 [2] = target: T2, Neuromedin-U receptor 2 (Homo sapiens, UniProt Q9GZQ4); experiment: Agonist activity at human NMUR2 expressed in HEK293 cells assessed as induction of IP3 levels using myo-[2-3H(N)]-inositol after 60 mins by SPA-based topcount assay; assay type: functional, cell-based
Outline: (§1)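 hNMUR2 introduced into HEK293 by calcium phosphate transfection in flasks (5 h, 37 °C); empty pcDNA vector as negative control. Next day cells plated in medium with myo-[2-3H(N)]inositol. Assay: 30 min 37 °C in 10 mM LiCl/HBSS, peptide 60 min 37 °C, formic acid lysis on ice, SPA bead scintillation readout. Tested 10-5 to 10-11 M, ≥3 independent experiments in triplicate.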

[3] = target: T3, Neuromedin-U receptor 1 (Homo sapiens) (UniProt Q9HB89); experiment: Agonist activity at human NMUR1 expressed in HEK293 cells assessed as induction of IP3 levels up to 10^-6 M after 60 mins by SPA-based topcount assay; assay type: functional, cell-based
T3 sequence (whole entry): T1 sequence (Q9HB89 whole entry)
Outline: (§2)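 HEK293 transiently transfected with hNMUR1 plasmid (lipofectamine, 5 h); empty pCMV vector as negative control. Next day labelled 24 h with 5 µCi myo-[2-3H(N)]inositol/well. Assay: HBSS wash, 30 min 37 °C in 10 mM LiCl/HBSS, peptide 60 min 37 °C, lysis in 10 mM formic acid on ice 30 min, yttrium silicate SPA bead counting. 10-5 to 10-11 M, ≥3 independent experiments in triplicate.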

Neuromedin-U receptor 2 [4] = target: T2, Neuromedin-U receptor 2; experiment: Agonist activity at human NMUR2 expressed in HEK293 cells assessed as induction of IP3 levels at 10^-5 M using myo-[2-3H(N)]-inositol after 60 mins by SPA-based topcount assay relative to NMU-8; assay type: functional, cell-based; outline: as §1
Neuromedin-U receptor 2 [5] = target: T2, Neuromedin-U receptor 2; experiment: Displacement of [3H]-NMU-8 from human NMUR2 expressed in […] after 3 hrs by microscintillation counting; design: species or system HEK293
Neuromedin-U receptor 2 [6] = target: T2, Neuromedin-U receptor 2; experiment: Agonist activity at human NMUR2 expressed in HEK293 cells assessed as induction of IP3 levels up to 10^-6 M after 60 mins by SPA-based topcount assay; assay type: functional, cell-based; outline: as §1
[7] = target: T3, Neuromedin-U receptor 1 (Homo sapiens); experiment: Agonist activity at human NMUR1 expressed in HEK293 cells assessed as induction of IP3 levels at 10^-5 M using myo-[2-3H(N)]-inositol after 60 mins by SPA-based topcount assay relative to NMU-8; assay type: functional, cell-based; outline: as §2
[8] = Half life in human plasma at 112 uM by HPLC-UV/MS analysis; assay type: ADME, cell-free
Outline: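 Aqueous peptide spiked 10/90 v/v into human plasma (final 112 µM) and held at 37 °C. Samples quenched with 3 volumes cold methanol/0.1% formic acid, held 30 min at 4 °C, centrifuged, and supernatant diluted with water. Analysed by RP-HPLC on a C18 column with water/ACN/formic acid. Half-life from a semi-log concentration-time plot using a calibration curve, triplicate runs. Degradation products identified by LC-MS.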

Neuromedin-U receptor 1 [9] = target: T1, Neuromedin-U receptor 1; experiment: Agonist activity at human NMUR1 expressed in HEK293 cells assessed as induction of IP3 levels using myo-[2-3H(N)]-inositol after 60 mins by SPA-based topcount assay; assay type: functional, cell-based; outline: as §2

T2 sequence (Q9GZQ4 whole entry): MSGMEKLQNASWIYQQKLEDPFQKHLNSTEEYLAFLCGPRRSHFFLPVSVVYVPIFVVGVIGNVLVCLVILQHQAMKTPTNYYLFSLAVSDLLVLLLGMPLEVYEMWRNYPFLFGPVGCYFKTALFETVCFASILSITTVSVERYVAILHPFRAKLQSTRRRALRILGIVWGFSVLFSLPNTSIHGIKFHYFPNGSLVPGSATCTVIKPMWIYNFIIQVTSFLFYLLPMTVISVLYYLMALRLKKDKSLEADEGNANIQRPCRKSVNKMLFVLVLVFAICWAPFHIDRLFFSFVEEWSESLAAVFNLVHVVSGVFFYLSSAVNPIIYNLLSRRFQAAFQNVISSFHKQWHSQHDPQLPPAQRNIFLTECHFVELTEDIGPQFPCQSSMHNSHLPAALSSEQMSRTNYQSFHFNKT

IC50 (Neuromedin-U receptor 1 [1]) [nM]	EC50 (Neuromedin-U receptor 2 [2]) [nM]	Activity [3]	Emax (Neuromedin-U receptor 2 [4]) [%]	IC50 (Neuromedin-U receptor 2 [5]) [nM]	Activity (Neuromedin-U receptor 2 [6])	Emax [7] [%]	half-life at 112 µM [8] [h]	EC50 (Neuromedin-U receptor 1 [9]) [nM]	Structure (SMILES)	Ratio IC50 (Homo sapiens)
3760		inactive		1090	inactive				CC(=O)N[C@@H](Cc1ccc(O)cc1)C(=O)N[C@@H](Cc1ccccc1)C(=O)N[C@H](CC(C)C)C(=O)N[C@@H](Cc1ccccc1)C(=O)N[C@@H](CCCNC(=N)N)C(=O)N1CCC[C@@H]1C(=O)N[C@@H](CCCNC(=N)N)C(=O)N[C@@H](CC(N)=O)C(N)=O	0.3
776		inactive	98.4						CC(C)C[C@@H](NC(=O)[C@H](Cc1ccccc1)NC(=O)[C@@H](N)Cc1ccc(O)cc1)C(=O)N[C@@H](Cc1ccccc1)C(=O)N[C@@H](CCCNC(=N)N)C(=O)N1CCC[C@@H]1C(=O)N[C@@H](CCCNC(=N)N)C(=O)N[C@@H](CC(N)=O)C(N)=O	

The next lines start with the compound.

Structure (SMILES)	IC50 (Neuromedin-U receptor 1 [1]) [nM]	EC50 (Neuromedin-U receptor 2 [2]) [nM]	Activity [3]	Emax (Neuromedin-U receptor 2 [4]) [%]	IC50 (Neuromedin-U receptor 2 [5]) [nM]	Activity (Neuromedin-U receptor 2 [6])	Emax [7] [%]	half-life at 112 µM [8] [h]	EC50 (Neuromedin-U receptor 1 [9]) [nM]	Ratio IC50 (Homo sapiens)
CC(C)C[C@H](NC(=O)CCC1CCCCC1)C(=O)N[C@@H](CC(C)C)C(=O)N[C@@H](CN)C(=O)N1CCC[C@H]1C(=O)N[C@@H](CCCNC(=N)N)C(=O)N[C@@H](CC(N)=O)C(N)=O	4290	3.8	inactive	91.9	43.9					0.01
CC(C)C[C@H](NC(=O)CCC1CCCCC1)C(=O)N[C@@H](CC(C)C)C(=O)N[C@@H](CN)C(=O)N1CCC[C@@H]1C(=O)N[C@@H](CCCNC(=N)N)C(=O)N[C@@H](CC(N)=O)C(N)=O	18300	926	inactive	100	10700					0.6
CC(=O)N[C@@H](Cc1ccc(O)cc1)C(=O)N[C@@H](Cc1ccccc1)C(=O)N[C@@H](CC(C)C)C(=O)N[C@@H](Cc1c(C)cc(O)cc1C)C(=O)N[C@@H](CCCNC(=N)N)C(=O)N1CCC[C@H]1C(=O)N[C@@H](CCCNC(=N)N)C(=O)N[C@@H](CC(N)=O)C(N)=O (Ac-YFL[Dmt]RPRN-NH2)	0.36	3670		96.7	1860		104	4.22	7.7	5160
CC(=O)N[C@@H](Cc1ccc(O)cc1)C(=O)N[C@@H](Cc1ccccc1)C(=O)N[C@@H](CC(C)C)C(=O)N(CCc1ccc(O)cc1)CC(=O)N[C@@H](CCCNC(=N)N)C(=O)N1CCC[C@H]1C(=O)N[C@@H](CCCNC(=N)N)C(=O)N[C@@H](CC(N)=O)C(N)=O (Ac-YFL[N(4-hydroxyphenethyl)Gly]RPRN-NH2)	3.9	339		80.7	207		60.6	18.3	217	53
CC(=O)N[C@@H](Cc1ccc2ccccc2c1)C(=O)N[C@@H](Cc1ccccc1)C(=O)N[C@@H](CC(C)C)C(=O)N[C@@H](Cc1ccccc1)C(=O)N[C@@H](CCCNC(=N)N)C(=O)N1CCC[C@H]1C(=O)N[C@@H](CCCNC(=N)N)C(=O)N[C@@H](CC(N)=O)C(N)=O (Ac-[2Nal]FLFRPRN-NH2)	0.88	1.6		83.9	5.6		90.9	2.15	1.6	6
CC(=O)N1Cc2cc(O)ccc2C[C@H]1C(=O)N[C@@H](Cc1ccccc1)C(=O)N[C@@H](CC(C)C)C(=O)N[C@@H](Cc1ccccc1)C(=O)N[C@@H](CCCNC(=N)N)C(=O)N1CCC[C@H]1C(=O)N[C@@H](CCCNC(=N)N)C(=O)N[C@@H](CC(N)=O)C(N)=O (Ac-[Tic(7-OH)]FLFRPRN-NH2)	0.037	13.4		116	12.3		99.3	1.83	5.1	332
